UPR CHOP act: activators of apoptotic CHOP UPR arm, primary screen, cell-based, CHO-CHOP luciferase reporter, luminescence, uHTS; UPR activation; percent of tunicamycin response over DMSO baseline; activation, % at 10 µM; 330,000 tested, 0.34% active;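 active means at 10 µM dose, activation of 40% or more, normalized to positive control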;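 further: 100% = tunicamycin at 10 µg/mL and 0% = DMSO alone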
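assay system = CHO CHOP reporter cells | amount = 500 CHO-CHOP cells per well | buffer or medium = F12 with 10% FBS | incubation = 16-18 h cell attachment, then 6 h compound exposure, 37 °C | detection = luminescence read with Steady-Glo | read-out = percent activation relative to tunicamycin control | controls = tunicamycin high control, DMSO low control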
Gli-Sufu block: Gli-Sufu pathway antagonists, primary screen, luciferase luminescence, Sufu-KO-LIGHT cells, uHTS. Sufu-KO-LIGHT fibroblasts, Gli luciferase reporter luminescence. inhibition, % at 5 µM. 340,000 tested, 0.74% active. AID 588413, 2011;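 active means inhibition above about 55%, limit read from the data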;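 further: 0% = DMSO-treated cells and 100% = wells with medium but no cells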
Jurkat NFkB inh: inhibitors of induced NF-kB luciferase reporter, primary screen, TCR NF-kB activation inhibitor project, cell-based, luminescence, uHTS; Jurkat, PMA/ionomycin-induced NF-kB luciferase reporter; AID 435003, 2010; 330,000 tested, 0.53% active; inhibition, % at 4 µM; in the data active means inhibition above about 50%
CHOP inh: inhibitors of CHOP promoter induction, primary screen, cell-based, unfolded protein response, luciferase reporter; CHO-K1 CHOP-promoter luciferase, tunicamycin-induced, 15-18 h; inhibition, % at 10 µM; 220,000 tested, 3.8% active; AID 2732, 2010;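 active means compounds that reduced the stress-induced luciferase reporter signal by more than about 70% of percent inhibition, limit read from the data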;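 further: 0% = tunicamycin plus vehicle and 100% = wells without tunicamycin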
697 NFkB inh: inhibitors of PMA/ionomycin-induced NF-kB reporter, 697 cells, primary screen, B-cell NF-kB inhibitor project, cell-based, luminescence, uHTS; 697 B-cell NF-kB luciferase reporter, 16 h; inhibition, % at 4 µM; 330,000 tested, 0.33% active; in the data active means inhibition above about 35%
UPR XBP1 act: activators of adaptive XBP1 UPR arm, primary screen, cell-based, CHO-XBP1 luciferase reporter, luminescence, uHTS; 330,000 tested, 0.33% active; IRE1-XBP1 UPR activation; percent of tunicamycin response, DMSO as zero; activation, % at 20 µM;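 active means versus positive control, 20 µM dose yields 30% or more activation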;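 further: 100% = tunicamycin at 10 µg/mL and 0% = DMSO only wells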
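Material: IRE1-XBP1 luciferase reporter CHO line / Quantity: one thousand reporter cells per well / Buffer or medium: F12 with 10% serum / Compound: 20 µM single concentration, DMSO 1% / Times: 6 h treatment, 37 °C / Detection: Steady-Glo luciferase glow luminescence, 10 min after reagent addition / Benchmarks: tunicamycin high, DMSO low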
The depositor's hits bear a star; / = no result given. Rows were chosen to be rich in hits. Some 3.9% of all compounds tested hit in one or more screens of this group.

SMILES | UPR CHOP act | Gli-Sufu block | Jurkat NFkB inh | CHOP inh | 697 NFkB inh | UPR XBP1 act
CCCCCn1c(SCCc2ccccc2)nc2c1c(=O)[nH]c(=O)n2C | 1 | 6 | 0 | 93* | -18 | -1
Cc1ccnc(N/N=C/c2ccco2)n1 | 1 | -31 | -15 | 8 | -38 | 0
O=C(N=Nc1c(O)n(Cc2ccccc2)c2ccccc12)c1ccncc1 | 3 | -16 | 4 | 9 | -28 | 1
CC(C)CCn1c(SCCc2ccccc2)nc2c1c(=O)[nH]c(=O)n2C | -1 | 6 | 3 | 75* | 21 | 0
CC(C)(C)C(=O)NC(=S)NNC(=O)c1ccncc1 | -1 | -16 | -14 | 15 | 9 | -2
N#C/C(=C/c1ccc(-c2ccc(S(N)(=O)=O)cc2)o1)c1nc2ccccc2s1 | 10 | -5 | 7 | 89* | -5 | 2
CC(C)CC(=O)NC(=S)NNC(=O)c1ccc(NC(=O)C2CCCCC2)cc1 | 1 | -13 | 13 | 72* | 7 | 2
O=C(c1cc(Br)ccc1Cl)N1CCN(c2ccccn2)CC1 | 0 | -3 | -7 | / | 9 | -2
CC1CCc2ccc(F)cc2N1S(=O)(=O)c1cccs1 (centres undefined) | -1 | -16 | 18 | 83* | 10 | 0
CCc1nnc(NC(=O)[C@@H](NC(=O)c2cccc(S(=O)(=O)N(CC)CC)c2)C(C)C)s1 | -1 | 5 | -2 | 83* | 6 | -2
COc1ccc(CN2CCc3ccccc3C2)cc1Br | 2 | 4 | -8 | / | -30 | -1
CCOC(=O)c1cccc(NC(=O)Nc2ccc(OCC)cc2)c1 | 2 | -84 | -25 | 0 | -54 | 5
Cc1cc(OCCOc2cccc3cccnc23)cc(C)c1Cl | 0 | 4 | -12 | 75* | 17 | 1
CC(SC1=NCCS1)C(=O)Nc1nnc(-c2ccc(Br)cc2)s1 (centres undefined) | 11 | 4 | -11 | 86* | -46 | 1
CCOc1ccc(N2C(=O)CC(Sc3nnnn3-c3ccccc3)C2=O)cc1 (centres undefined) | / | -5 | / | 108* | / | /
Cc1ccc(C2=NN(C(=O)CCC(=O)O)C(c3cn(-c4ccccc4)nc3-c3ccc(C)cc3)C2)cc1 (centres undefined) | 1 | 0 | 1 | 95* | -3 | 1
Cc1ccc(Oc2cc(NC(=O)CCCn3nc([N+](=O)[O-])c(Cl)c3C)cc([N+](=O)[O-])c2)cc1 | 1 | -1 | 3 | 81* | 9 | -1
COc1ccc(CNCC(O)(c2ccccc2)c2ccc(F)cc2)cc1OC (centres undefined) | 0 | 17 | 1 | / | -13 | -2
OCc1cc(-c2ccccn2)no1 | 0 | 2 | 3 | / | 2 | 0
CCOC(=O)C1=C(C)NC(C)=C(C(=O)OCC)C1c1cn(-c2ccccc2)nc1-c1ccco1 | 2 | 1 | -4 | 84* | 10 | 5
Cc1ccc(NC(=O)C(c2ccccc2)c2ccccc2)nc1 | 1 | 2 | 5 | / | 7 | -4
CN1/C(=C\C=C(/C#N)C(=O)Nc2ccc(Cl)cc2)C(C)(C)c2ccccc21 | 0 | 2 | -2 | 75* | 6 | -2
COc1ccc(N2C(=O)NC(NC(=O)C(C)(C)C)(C(F)(F)F)C2=O)cc1 (centres undefined) | 0 | -2 | 8 | / | 5 | -1
O=Cc1sc(Nc2ccccc2)nc1Cl | 3 | -9 | -9 | -43 | 15 | 1
COc1nnc(-c2ccc(N3CCOCC3)c(NC(=O)c3ccccc3)c2)c2ccccc12 | -3 | 15 | 3 | 86* | -11 | 5
O=C(N/N=C/c1ccc(Cl)cc1Cl)C1CCN(c2ncc(C(F)(F)F)cc2Cl)CC1 | / | / | / | 96* | / | /

From PubChem BioAssay
